Laboratory results from ChEMBL document CHEMBL3120069, “Chemical genetics-based discovery of indole derivatives as HCV NS5B polymerase inhibitors” (Eur J Med Chem, 2014).

How the values were obtained:
Hepatitis C virus [1] = experiment: Antiviral activity against Hepatitis C virus Con1 Bart79I genotype 1b expressing YFP infected in human Huh7.5 cells assessed as NS5A S2204I mutant synthesis at 5 uM after 120 hrs by FACS analysis (reference value: 66%); format: functional, Hepacivirus hominis, subtype 1b Con1 Bart79I, Huh-7
Method in brief: (§1)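 Huh7.5 cells stably carrying Bart79I-YFP subgenomic replicon (G418 selection), treated with DMSO or compound. Dose series over 5 days (120 h), or 10 M with sampling at 24, 48, 72 h. Cells washed, resuspended in PBS, and NS5A-YFP-positive cells counted by FACS. EC50 and T1/2 taken from response curves.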

Hepatitis C virus [2] = experiment: Antiviral activity against Hepatitis C virus Con1 Bart79I genotype 1b expressing YFP infected in human Huh7.5 cells assessed as inhibition of NS5A S2204I mutant synthesis at 10 uM by FACS analysis; format: functional, organism-based; details: Hepacivirus hominis, subtype 1b Con1 Bart79I, Huh-7, TDE = time-dependent effect; method in brief: as §1
Hepatitis C virus [3] = experiment: Antiviral activity against Hepatitis C virus JFH-1 J6 genotype 2a infected in human Huh7.5 cells assessed as inhibition of viral RNA replication after 72 hrs by luciferase reporter gene assay; format: functional, organism-based, Hepacivirus hominis; details: subtype 2a JFH1 J6, Huh-7, 72 h
Hepatitis C virus [4] = experiment: Antiviral activity against Hepatitis C virus Con1 Bart79I genotype 1b expressing YFP infected in human Huh7.5 cells assessed as NS5A S2204I mutant synthesis at 1 uM after 120 hrs by FACS analysis (reference value: 66%); format: functional, Hepacivirus hominis, subtype 1b Con1 Bart79I, Huh-7; method in brief: as §1
Hepatitis C virus [5] = experiment: Antiviral activity against Hepatitis C virus Con1 Bart79I genotype 1b infected in human Huh7.5 cells assessed as inhibition of NS5A S2204I mutant synthesis at 10 uM by Western blot analysis; format: functional, organism-based; details: Hepacivirus hominis, subtype 1b Con1 Bart79I, Huh-7, TDE = time-dependent effect
Method in brief: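 Bart79I replicon Huh7.5 cells, 1.5×10⁵/well, treated with DMSO or compound. Dose series for 5 days (120 h), or 10 M for 24, 48, 72 h. Lysed in RIPA with protease inhibitors and protein quantified by Bradford. NS5A and β-actin measured by Western blot, with NS5A normalized to β-actin. EC50 and T1/2 taken from response curves.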

Hepatitis C virus [6] = experiment: Antiviral activity against Hepatitis C virus Con1 Bart79I genotype 1b expressing NS5A S2204I mutant infected in human Huh7.5 cells assessed as inhibition of viral RNA replication after 72 hrs by real time qRT-PCR analysis; format: functional, organism-based; details: subtype 1b Con1 Bart79I
Method in brief: (§2)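 Huh7.5 cells stably carrying Bart79I genotype 1b subgenomic replicon (G418 750 mg/ml selection, 3 weeks), 3×10⁵ cells/well with DMSO or compound. Dose series over 72 h, or 10 M for increasing periods. Viral and host GAPDH RNA measured by real-time qRT-PCR. EC50 and T1/2 taken from response curves of triplicate experiments.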

Hepatitis C virus [7] = experiment: Antiviral activity against Hepatitis C virus Con1 Bart79I genotype 1b expressing NS5A S2204I mutant infected in human Huh7.5 cells assessed as inhibition of viral RNA replication at 10 uM by real time qRT-PCR analysis; format: functional, organism-based; details: Hepacivirus hominis, subtype 1b Con1 Bart79I, Huh-7, TDE = time-dependent effect; method in brief: as §2
Hepatitis C virus [8] = experiment: Antiviral activity against Hepatitis C virus JFH-1 J6 genotype 2a infected in human Huh7.5 cells assessed as inhibition of viral core synthesis at 10 uM by Western blot analysis; format: functional, organism-based; details: Hepacivirus hominis, subtype 2a JFH1 J6, Huh-7, TDE = time-dependent effect
Method in brief: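 J6/JFH1 RNA-transfected Huh7.5 cells on 10 µM compound, lysed at 24, 48, 72 h. HCV core and β-actin probed by Western blot, core intensity normalised to β-actin; T1/2 from the time-response curve.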

Hepatitis C virus [9] = experiment: Antiviral activity against Hepatitis C virus JFH-1 J6 genotype 2a infected in human Huh7.5 cells assessed as inhibition of viral core synthesis after 120 hrs by Western blot analysis; format: functional, organism-based
Method in brief: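 J6/JFH1 RNA-transfected Huh7.5 cells, 1.5 × 10⁵ per well, given DMSO or increasing concentrations for 120 h. RIPA lysates with protease inhibitors, protein by Bradford; HCV core and β-actin by Western blot, core normalised to β-actin. EC50 from dose-response.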

Hepatitis C virus [10] = experiment: Antiviral activity against Hepatitis C virus JFH-1 J6 genotype 2a infected in human Huh7.5 cells assessed as inhibition of viral RNA replication after 72 hrs by real time qRT-PCR analysis; format: functional, organism-based
[11] = Ratio of antiviral activity against Hepatitis C virus Con1 Bart79I genotype 1b expressing NS5A S2204I mutant infected in human Huh7.5 cells assessed as time required for reducing viral RNA level by half to antiviral activity against Hepatitis C virus JFH-1 J6 genotype 2a infected in human Huh7.5 cells assessed as time required for reducing viral RNA level by half; format: functional, Huh-7
[12] = Selectivity ratio of EC50 for Hepatitis C virus JFH-1 J6 genotype 2a to EC50 for Hepatitis C virus Con1 Bart79I genotype 1b expressing NS5A S2204I mutant; format: functional
[13] = Hepacivirus hominis, subtype 2a JFH1 J6, Huh-7

C/C(=C\c1c[nH]c2ccc(C#N)cc12)C(=O)Nc1ccc(C(C)(C)C)cc1
Activity (Hepatitis C virus [1]): 0.7% | inhibition (Hepatitis C virus [2]): tde | EC50 (Hepatitis C virus [3]): 1.1 µM | EC90 (Hepatitis C virus [3]): 2.1 µM | Activity (Hepatitis C virus [4]): 38.4% | inhibition (Hepatitis C virus [5]): tde | inhibition (Hepatitis C virus [6]; Hepacivirus hominis, Huh-7): Dose-dependent effect | EC50 (Hepatitis C virus [6]; Huh-7, 72 h): 0.6 µM | inhibition (Hepatitis C virus [7]): tde | inhibition (Hepatitis C virus [8]): tde | inhibition (Hepatitis C virus [9]; [13]): Dose-dependent effect | EC50 (Hepatitis C virus [9]; subtype 2a JFH1 J6, Huh-7, 120 h): 2 µM | inhibition (Hepatitis C virus [10]; [13]): Dose-dependent effect | EC50 (Hepatitis C virus [10]; subtype 2a JFH1 J6, Huh-7, 72 h): 1.9 µM | Ratio [11]: 1.8 | Ratio EC50 [12]: 3.2
